The record followed here is ChEMBL document CHEMBL4177580, “New 5-HT1A, 5HT2A and 5HT2C receptor ligands containing a picolinic nucleus: Synthesis, in vitro and in vivo pharmacological evaluation” (Bioorg Med Chem, 2017).

In series [1] the test system is Rattus norvegicus. The experiment in a line: In-vivo 5-HT1A receptor agonist activity in Wistar rat assessed as induction of lower lip retraction by measuring lower lip retraction score at 30 mg/kg, ip dosed 15 mins before test (reference value: 0.0 +/- 0.0).
Series [2] concerns the target T1, 5-hydroxytryptamine receptor 2C (Rattus norvegicus, UniProt P08909).
T1 sequence (P08909 whole entry): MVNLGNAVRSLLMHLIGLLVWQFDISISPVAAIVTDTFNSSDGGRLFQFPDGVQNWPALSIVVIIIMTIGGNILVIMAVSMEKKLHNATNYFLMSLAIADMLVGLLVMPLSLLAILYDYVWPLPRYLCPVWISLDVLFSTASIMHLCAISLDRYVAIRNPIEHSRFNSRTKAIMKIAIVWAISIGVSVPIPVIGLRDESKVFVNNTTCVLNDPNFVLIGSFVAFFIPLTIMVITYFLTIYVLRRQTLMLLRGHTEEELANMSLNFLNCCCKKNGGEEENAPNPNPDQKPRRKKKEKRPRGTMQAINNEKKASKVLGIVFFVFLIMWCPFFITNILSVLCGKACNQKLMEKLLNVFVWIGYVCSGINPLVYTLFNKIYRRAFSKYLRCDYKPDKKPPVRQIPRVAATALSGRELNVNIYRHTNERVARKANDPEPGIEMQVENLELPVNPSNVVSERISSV
The experiment in a line: Displacement of [3H]mesulergine from serotonin 5-HT2C receptor in Sprague-Dawley rat brain cortex homogenates incubated for 15 mins by liquid scintillation spectrometry. Background: Loss of bound radioactivity is the signal in a displacement assay; it reports binding, not function.

The test system of series [3] is Mus musculus. The experiment in a line: Toxicity in Swiss albino mouse assessed as effect on motor coordination at 3.75 to 15 mg/kg, ip dosed 60 mins before test by Chimney test. The class given is organism-based. Conditions: in vivo, 1 h. The essentials:
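Chimney test in male Swiss mice after i.p. dosing 60 min earlier: impairment defined as failure to climb backwards up a tube (3 cm inner diameter, 25 cm long) within 60 s. Animals pre-trained once daily for 3 days. One-way ANOVA with Dunnett's.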

Series [4] deals with T2, 5-hydroxytryptamine receptor 1A (Rattus norvegicus, UniProt P19327).
T2 sequence (P19327 whole entry): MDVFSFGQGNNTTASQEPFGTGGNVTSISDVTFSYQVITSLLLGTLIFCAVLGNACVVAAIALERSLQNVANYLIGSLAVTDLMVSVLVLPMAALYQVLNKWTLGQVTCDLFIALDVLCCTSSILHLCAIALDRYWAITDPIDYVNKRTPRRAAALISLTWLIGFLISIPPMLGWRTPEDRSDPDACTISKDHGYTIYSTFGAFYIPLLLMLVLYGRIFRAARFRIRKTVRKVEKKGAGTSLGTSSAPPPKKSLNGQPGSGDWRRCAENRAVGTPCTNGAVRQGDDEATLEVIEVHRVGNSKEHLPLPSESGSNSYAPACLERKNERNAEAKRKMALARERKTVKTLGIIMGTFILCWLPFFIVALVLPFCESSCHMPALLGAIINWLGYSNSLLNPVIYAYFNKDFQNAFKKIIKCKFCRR
Briefly: Displacement of [3H]-8-OH-DPAT from serotonin 5-HT1A receptor in Sprague-Dawley rat brain cortex homogenates incubated for 30 mins by liquid scintillation spectrometry.

In series [5] the target is 5-hydroxytryptamine receptor 2A (Rattus norvegicus, UniProt P14842). Briefly: Displacement of [3H]ketanserin from serotonin 5-HT2A receptor in Sprague-Dawley rat brain cortex homogenates incubated for 15 mins by liquid scintillation spectrometry.
Sequence of 5-hydroxytryptamine receptor 2A (P14842 whole entry): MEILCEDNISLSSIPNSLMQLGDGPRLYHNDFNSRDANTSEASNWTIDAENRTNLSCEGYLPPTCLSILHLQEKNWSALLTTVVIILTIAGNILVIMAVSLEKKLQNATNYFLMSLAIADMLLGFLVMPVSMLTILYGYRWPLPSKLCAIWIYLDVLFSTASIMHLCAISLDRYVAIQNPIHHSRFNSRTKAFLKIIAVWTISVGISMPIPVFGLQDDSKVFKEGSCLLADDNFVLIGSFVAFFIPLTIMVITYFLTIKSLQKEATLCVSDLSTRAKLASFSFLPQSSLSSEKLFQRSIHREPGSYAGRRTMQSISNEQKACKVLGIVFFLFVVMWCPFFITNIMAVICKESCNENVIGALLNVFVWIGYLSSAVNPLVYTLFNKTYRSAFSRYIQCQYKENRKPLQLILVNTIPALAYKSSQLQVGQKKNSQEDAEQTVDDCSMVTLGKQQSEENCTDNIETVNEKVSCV
Series [6] has as its system Rattus norvegicus. Briefly: In-vivo 5-HT1A receptor antagonist activity in Wistar rat assessed as reduction in 8-OH-DPAT-stimulated induction of lower lip retraction by measuring lower lip retraction score at 30 mg/kg, ip dosed 15 mins before test (reference value: 2.875 +/- 0.08183).
In series [7] the test system is Mus musculus. Briefly: Toxicity in Swiss albino mouse assessed as reduction in spontaneous locomotor activity at 15 mg/kg, ip dosed 60 mins before test. The class given is organism-based. The settings on record: in vivo, 1 h. The method in brief: (§1)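 Spontaneous locomotion: mice dosed i.p. 60 min before being placed individually in an actometer for 30 min. Distance travelled read at 6 and 30 min. Cages cleaned with 70% ethanol between animals. One-way ANOVA with Dunnett's; mean ± SEM of one experiment.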

The test system of series [8] is Mus musculus. Briefly: Inhibition of 8-OH-DPAT-induced hypothermia in Swiss albino mouse at 30 mg/kg, ip measured after 120 mins post dose co-treated with 8-OH-DPAT. The class given is functional, organism-based. The method in brief: (§2)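 Normothermic male Swiss mice; rectal thermistor readings over 180 min. Baseline is the mean of readings 60 and 30 min before dosing; readings at 30, 60, 90, 120 min post-injection; Δt = tf − ti. Test compounds i.p. (DMSO/methylcellulose); 8-OH-DPAT (5 mg/kg) and WAY 100635 (0.1 mg/kg) s.c. in water. Two-way ANOVA, Bonferroni.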

Series [9] deals with Rattus norvegicus. Briefly: In-vivo 5-HT1A receptor agonist activity in Wistar rat assessed as induction of lower lip retraction by measuring lower lip retraction score at 1 mg/kg, ip dosed 15 mins before test co-treated with 0.3 mg/kg, ip WAY100635.
Series [10] relates to Mus musculus. The experiment in a line: Toxicity in Swiss albino mouse assessed as reduction in spontaneous locomotor activity at 7.5 mg/kg, ip dosed 60 mins before test. Type of series: organism-based. The settings on record: in vivo, 1 h. The essentials:
as §1

Series [11] has as its system Mus musculus. Briefly: Induction of hypothermia in normothermic Swiss albino mouse assessed as reduction in body temperature at 30 mg/kg, ip measured after 120 mins post dose. Type of series: functional, organism-based. The essentials:
as §2

Series [12] has as its system Mus musculus. Briefly: Antidepressant-like activity in Swiss albino mouse assessed as reduction in immobility time at 7.5 mg/kg, ip dosed 1 hr before test by forced swimming test. The class given is functional, organism-based. The essentials: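 Male Swiss albino mice (18–24 g), compound i.p. in 0.1% DMSO/0.5% methylcellulose 1 h pre-test. Porsolt swim: cylinder 25 cm high, 10 cm diameter, 10 cm water at 23–25°C, 6 min session; immobility scored over last 4 min. Blind observer; one-way ANOVA with Dunnett's; mean ± SEM.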

In series [13] the test system is Mus musculus. Briefly: Anxiolytic-like activity in Swiss albino mouse assessed as increase in time spent in open arms at 3.75 to 15 mg/kg measured for 5 mins test period by elevated plus maze test. Type of series: functional, organism-based.
The test system of series [14] is Mus musculus. Briefly: Antidepressant-like activity in Swiss albino mouse assessed as reduction in immobility time at 15 mg/kg, ip dosed 1 hr before test by forced swimming test. Type of series: functional, organism-based. The method in brief:
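Male Swiss albino mice (18-24 g). The reference drug was diluted in saline and given ip (10 ml/kg) 1 h before testing. Each mouse swam for 6 min in a cylinder (25 cm high, 10 cm diameter) holding 10 cm of water at 23-25°C. Immobility was timed over the last 4 min. Data are mean ± SEM, analysed by one-way ANOVA with Dunnett's test.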

Series [15] has as its system Rattus norvegicus. Briefly: In-vivo 5-HT1A receptor agonist activity in Wistar rat assessed as induction of lower lip retraction by measuring lower lip retraction score at 0.3 mg/kg, ip dosed 15 mins before test (reference value: 0.0 +/- 0.0).
The test system of series [16] is Mus musculus. Briefly: Inhibition of 8-OH-DPAT-induced hypothermia in Swiss albino mouse at 0.1 mg/kg, ip measured after 120 mins post dose co-treated with 8-OH-DPAT. The class given is functional, organism-based.
Series [17] concerns Rattus norvegicus. Briefly: In-vivo 5-HT1A receptor antagonist activity in Wistar rat assessed as reduction in 8-OH-DPAT-stimulated induction of lower lip retraction by measuring lower lip retraction score at 0.3 mg/kg, ip dosed 15 mins before test (reference value: 2.875 +/- 0.08183).

The structures appear in SMILES notation. Activity calls are given as the source filed them.

As a reminder, the Ki is the equilibrium dissociation constant of an inhibitor or competing ligand from its target. Regarding `O=C(NCCN1CCN(c2ncccn2)CC1)c1ccccn1`, the values for the Activity_index in series [1] and in series [6] were 2.714 and 2, respectively. For the same compound, the Ki is greater than 10 µM in [2], 0.046 nM in [4] and greater than 10 µM in [5]. Further, the Activity entry in [3], in series [7] and in [10] was “Non-Toxic” each time. Moreover, in series [8], the inhibition result is “Active”. Besides, the result in series [9] and in series [11] was inactive. Moreover, the result in [12], in series [13] and in series [14] was Active.

`COc1ccccc1N1CCN(CCN(C(=O)C2CCCCC2)c2ccccn2)CC1` [WAY-100,635]: the values for the Activity_index in series [15] and in [17] were 0 and 1.667, respectively. In addition, the inhibition result in series [16] is “Active”.
